Assay results published in ChEMBL document CHEMBL4145686, “Discovery of a Potent and Selective Steroidal Glucocorticoid Receptor Antagonist (ORIC-101)” (J Med Chem, 2018).
Activity calls are given as the source filed them. The calls are words filed in the database; no cut-off is given here.

Key:
Glucocorticoid receptor [1] = molecular target: T1, Glucocorticoid receptor (Canis lupus familiaris, UniProt A0A8C0QLS2); assay: Antagonist activity at GR in dog PBMC assessed as reduction in dexamethasone-induced FKBP5 gene expression incubated for 6 hrs by RT-qPCR method; assay type: cell-based
T1 sequence (A0A8C0QLS2 whole entry): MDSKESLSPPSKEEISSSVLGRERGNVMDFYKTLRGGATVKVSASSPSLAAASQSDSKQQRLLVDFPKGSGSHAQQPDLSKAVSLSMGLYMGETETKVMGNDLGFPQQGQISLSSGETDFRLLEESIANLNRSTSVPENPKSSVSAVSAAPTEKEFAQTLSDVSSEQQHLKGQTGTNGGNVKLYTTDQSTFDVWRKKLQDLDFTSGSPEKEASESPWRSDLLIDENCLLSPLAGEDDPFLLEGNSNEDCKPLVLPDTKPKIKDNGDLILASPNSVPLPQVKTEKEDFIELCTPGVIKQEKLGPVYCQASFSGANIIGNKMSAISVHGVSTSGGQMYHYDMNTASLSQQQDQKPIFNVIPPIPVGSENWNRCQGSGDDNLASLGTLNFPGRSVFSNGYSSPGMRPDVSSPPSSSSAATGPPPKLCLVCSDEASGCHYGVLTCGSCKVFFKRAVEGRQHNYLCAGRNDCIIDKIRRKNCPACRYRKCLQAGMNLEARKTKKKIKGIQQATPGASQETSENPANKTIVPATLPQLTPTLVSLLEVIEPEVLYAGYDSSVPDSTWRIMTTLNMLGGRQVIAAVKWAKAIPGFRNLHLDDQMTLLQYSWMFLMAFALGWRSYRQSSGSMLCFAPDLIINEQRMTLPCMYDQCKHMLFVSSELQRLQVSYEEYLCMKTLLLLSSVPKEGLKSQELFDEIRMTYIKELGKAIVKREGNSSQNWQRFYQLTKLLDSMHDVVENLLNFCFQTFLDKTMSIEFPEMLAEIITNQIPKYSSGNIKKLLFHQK

Glucocorticoid receptor [2] = molecular target: T1, Glucocorticoid receptor; assay: Antagonist activity at GR in dog PBMC assessed as reduction in dexamethasone-induced GILZ gene expression incubated for 6 hrs by RT-qPCR method; assay type: cell-based
[3] = Half life in mouse at 0.5 mg/kg, iv; assay type: ADME, organism-based; conditions: in vivo
Androgen receptor = molecular target: T2, Androgen receptor (Homo sapiens, UniProt P10275); assay: Agonist activity at AR in human LNAR cells assessed as increase in TMPRSS2 gene expression at 100 nM incubated for 24 hrs by RT-qPCR method; assay type: cell-based; conditions: 0.1 µM
T2 sequence (P10275 whole entry): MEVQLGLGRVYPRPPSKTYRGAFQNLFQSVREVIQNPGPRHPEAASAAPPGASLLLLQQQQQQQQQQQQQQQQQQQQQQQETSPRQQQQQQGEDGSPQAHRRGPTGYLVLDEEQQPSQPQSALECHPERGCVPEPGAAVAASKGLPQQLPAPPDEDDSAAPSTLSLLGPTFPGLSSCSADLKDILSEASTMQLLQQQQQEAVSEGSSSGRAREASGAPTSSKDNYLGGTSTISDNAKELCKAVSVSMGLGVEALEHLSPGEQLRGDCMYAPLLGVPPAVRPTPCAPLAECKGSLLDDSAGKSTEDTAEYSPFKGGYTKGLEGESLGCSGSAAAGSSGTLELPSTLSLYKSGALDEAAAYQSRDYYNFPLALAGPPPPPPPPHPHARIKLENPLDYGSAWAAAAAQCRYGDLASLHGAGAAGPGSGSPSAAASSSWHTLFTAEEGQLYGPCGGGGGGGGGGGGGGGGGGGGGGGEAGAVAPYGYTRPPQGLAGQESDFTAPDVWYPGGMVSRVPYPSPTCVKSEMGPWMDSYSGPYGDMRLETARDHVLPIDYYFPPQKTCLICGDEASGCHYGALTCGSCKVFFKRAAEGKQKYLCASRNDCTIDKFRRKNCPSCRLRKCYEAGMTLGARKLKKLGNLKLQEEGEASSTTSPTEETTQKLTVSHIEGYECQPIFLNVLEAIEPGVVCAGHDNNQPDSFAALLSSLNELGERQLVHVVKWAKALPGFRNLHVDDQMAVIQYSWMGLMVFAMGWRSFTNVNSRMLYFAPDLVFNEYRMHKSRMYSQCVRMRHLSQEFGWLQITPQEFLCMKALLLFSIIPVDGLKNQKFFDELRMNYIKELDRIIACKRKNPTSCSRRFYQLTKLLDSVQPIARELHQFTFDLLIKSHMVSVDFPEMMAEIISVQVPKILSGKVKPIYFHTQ

OVCAR-5 [4] = assay: Potentiation of gemcitabine-induced antitumor activity against human OVCAR5 cells xenografted in chronic cortisol treated nude mouse assessed as reduction in tumor volume at 75 mg/kg, po BID dosed via gavage co-treated with gencitabine at 100 mg/kg dosed every 3 days for 4 doses; assay type: functional, organism-based
How it was run: (§1)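 Cortisol given in drinking water at 100 mg/L before tumor implantation and throughout the study. Mice bearing established OVCAR5 xenografts, n = 10 per group. Gemcitabine 100 mg/kg and carboplatin 60 mg/kg given every 3 days for 4 doses. Antagonist given at 75 mg/kg twice daily by oral gavage for the whole study. Tumor volume tracked, mean ± SEM, with significance assessed on day 21.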

[5] = Cmax in mini pig at 10 mg/kg, po; assay type: ADME, organism-based, Sus scrofa; parameters: dose 10 mg/kg, route oral; conditions: in vivo
OVCAR-5 [6] = assay: Antitumor activity against human OVCAR5 cells xenografted in chronic cortisol treated nude mouse assessed as reduction in tumor volume at 75 mg/kg, po BID dosed via gavage; assay type: functional, organism-based; how it was run: as §1
[7] = Clearance in mini pig at 0.5 mg/kg, iv; assay type: ADME, organism-based, Sus scrofa; conditions: in vivo

In the case of `CC(C)N(C)c1ccc([C@H]2C[C@@]3(C)[C@@H](CC[C@@]3(O)C#CC(C)(C)C)[C@@H]3CCC4=CC(=O)CC[C@@H]4[C@H]32)cc1`, the IC50 (Glucocorticoid receptor [1]) is reported as 24.5 nM, the IC50 (Glucocorticoid receptor [2]) is reported as 34.3 nM and the half-life [3] is reported as 4.83 h. For the same compound, the Activity (Androgen receptor) was “Not Active”, the Activity (OVCAR-5 [4]) was “Active” and the Cmax [5] was 153 ng/mL. For the same compound, the TGI (OVCAR-5 [6]) was “inactive” and the clearance [7] was 18.3 mL/min/kg.
